Data on five compounds can be found in paper PMC3240737 (Journal of medicinal chemistry, 2011).

One experiment has as its target [Y20]Aβ42 (Homo sapiens, UniProt P05067, F691Y/Y681F). The experiment is described as follows: Intrinsic Y fluorescence. To be noted: [Y20]Aβ42 5 μM, peptide 50 μM, pH 7.4, 22°C. Format: binding.
Another experiment deals with [Y30]Aβ42 (Homo sapiens, UniProt P05067, A701Y/Y681F). The experiment is described as follows: Intrinsic Y fluorescence. Format: binding. Particulars: [Y30]Aβ42 5 μM, peptide 50 μM, pH 7.4, 22°C.
The subject of experiment [1] is α-synuclein-induced toxicity in differentiated PC-12 cells. The experiment is described as follows: Inhibition of α-synuclein-induced toxicity, MTT assay. Particulars: α-synuclein 15 μM, increasing Aβ(39–42) concentrations, 24 h, n ≥ 15. Format: cell-based, rat. In a few lines:
(§1)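 PC-12 cells differentiated with nerve growth factor (100 ng/mL, 48 h), then exposed for 24 h to the toxin with or without a range of test compound concentrations. Viability by MTT, scaled between medium and 1 μM staurosporine full kill (100% reduction). Controls were NaOH-matched vehicle and medium alone. Mean ± SEM of ≥3 independent experiments, 5 replicates per point.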
(Tetrazolium dyes change colour on reduction, which living cells bring about.)

Another experiment deals with [Y42]Aβ42 (Homo sapiens, UniProt P05067, A713Y/Y681F). Kind of experiment: Intrinsic Y fluorescence. It counts as binding. To be noted: [Y42]Aβ42 5 μM, peptide 50 μM, pH 7.4, 22°C.
In experiment [2] the test system is Aβ42-induced toxicity in differentiated PC-12 cells. Kind of experiment: Inhibition of Aβ42-induced neurotoxicity, MTT assay. It counts as cell-based, rat. To be noted: for Inhibition of Aβ42-induced neurotoxicity, single-dose screen: Aβ42 10 μM with 10-fold excess of derivative, 24 h, MTT, n ≥ 18.
The next experiment has as its target WT Aβ42 (Homo sapiens, UniProt P05067). Kind of experiment: Intrinsic Y fluorescence. Format: binding. To be noted: peptide 50 μM, pH 7.4, 22°C. In a few lines: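 HFIP-treated peptide films were dissolved in 60 mM NaOH (10% of final volume) and diluted in 10 mM sodium phosphate, pH 7.4, to nominal Aβ42 5 μM ± test peptide 50 μM. Samples were spun at 5,000 g for 1 min, with concentrations verified by amino acid analysis. Ex 280 nm, em 290–400 nm, 22°C, ≥10 scans immediately. Buffer-subtracted, area integrated per micromole, normalized to Aβ42 alone; 4 experiments.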

Experiment [3] deals with mouse primary hippocampal neurons. To be noted: cited from earlier work.
Experiment [4] deals with alamethicin-induced toxicity in differentiated PC-12 cells. Kind of experiment: Inhibition of alamethicin-induced toxicity, MTT assay. Format: cell-based, rat. Particulars: alamethicin 4 μM, increasing Aβ(39–42) concentrations, 24 h, n ≥ 15. In a few lines: as §1
The next experiment has as its target [Y1]Aβ42 (Homo sapiens, UniProt P05067, D672Y/Y681F). Kind of experiment: Intrinsic Y fluorescence. Format: binding. To be noted: [Y1]Aβ42 5 μM, peptide 50 μM.

Residues, ends and D or L forms follow the SMILES beside them.

In the case of `CC[C@H](C)[C@H](NC(=O)[C@@H](NC(=O)[C@@H](N)C(C)C)C(C)C)C(=O)N[C@@H](C)C(=O)O` [Aβ(39–42)], the “Change of [Y20]Aβ42 fluorescence upon addition of peptide” value in experiment [Y20]Aβ42 is reported as “did not change significantly”. For the same compound, the “Change of [Y30]Aβ42 fluorescence upon addition of peptide” value in [Y30]Aβ42 is “did not change significantly”. The “Protection from α-synuclein-induced toxicity” value in experiment [1] was “only weak protection”. Besides, the “Change of [Y42]Aβ42 fluorescence upon addition of peptide” value in experiment [Y42]Aβ42 is listed as “did not change significantly”. In experiment [2] (Aβ42 10 μM, MTT and LDH), the “Dose dependence of inhibition of Aβ42-induced toxicity” value is listed as “dose-dependent inhibition”. The “Change of WT Aβ42 fluorescence upon addition of peptide” value at WT Aβ42 (WT Aβ42 5 μM) is “did not change significantly”. For the same compound, the “Rescue from Aβ42-induced inhibition of miniature excitatory postsynaptic current frequency” value in experiment [3] is reported as “significantly rescued”. The “Protection from alamethicin-induced toxicity” value in experiment [4] is on record as “only weak protection”.
On to `CC[C@H](C)[C@H](NC(=O)[C@@H](NC(=O)[C@@H](N)C(C)C)C(C)C)C(=O)N[C@@H](C)C(N)=O` [VVIA-NH2] (H-VVIA-NH2), for which the “Decrease of [Y30]Aβ42 fluorescence upon addition of peptide” value in [Y30]Aβ42 (mean ± SEM of 4 experiments) stood at 24 ± 3%. For the same compound, the “Inhibition of Aβ42-induced neurotoxicity, single-dose screen” value (“Inhibition of Aβ42-induced neurotoxicity” for short) in [2] is recorded as “as active as Aβ(39–42)”. The “Fold lower [Y1]Aβ42 fluorescence increase than with unmodified Aβ(39–42)” value in [Y1]Aβ42 came to 1.8 times.
Ac-AIVV: the “Inhibition of Aβ42-induced neurotoxicity” value in experiment [2] is listed as “no inhibitory activity”. Moreover, the “[Y1]Aβ42 fluorescence increase compared with Aβ(39–42)” value in [Y1]Aβ42 (Fig. S3) is reported as “significantly lower”.
Take Ac-VVIA: in [2], the “Inhibition of Aβ42-induced neurotoxicity” value was “no inhibitory activity”. Also, on WT Aβ42 (Aβ42 5 μM, mean ± SEM of 4 experiments), the “Decrease of Aβ42 fluorescence upon addition of peptide” value stood at 19 ± 3%.
Regarding VVAA, in experiment [2], the “Inhibition of Aβ42-induced neurotoxicity” value was “lost inhibitory activity”.
